Laboratory results taken from ChEMBL document CHEMBL4339223, “Polycyclic Maleimide-based Scaffold as New Privileged Structure for Navigating the Cannabinoid System Opportunities” (ACS Med Chem Lett, 2019).
Calls of active or inactive are those of the source. No cut-off for these calls is given here.

Key:
Cannabinoid receptor 1 [1] = target: T1, Cannabinoid receptor 1 (Homo sapiens, UniProt P21554); experiment: Displacement of [3H]-CP55940 from human recombinant cannabinoid CB1 receptor expressed in HEK293 cell membranes incubated for 90 mins by Cheng-Prusoff equation analysis
Method in brief: (§1)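 Competition binding against [3H]-CP55940 on human recombinant CB1 or CB2 receptor, with increasing concentrations of test compound. IC50 was obtained by nonlinear regression of the inhibition of radioligand binding. Ki was calculated with the Cheng–Prusoff equation, and only where IC50 was below 10 μM.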

[2] = Inhibition of calcium channel in human SH-SY5Y cells assessed as blockade of 70 mM potassium-evoked depolarization-induced Ca2+ entry; assay type: cell-based
Cannabinoid receptor 2 [3] = target: T2, Cannabinoid receptor 2 (Homo sapiens, UniProt P34972); experiment: (§2) Noncompetitive antagonist activity at human recombinant cannabinoid CB2 receptor expressed in CHOK1 cells assessed as inhibition of NKH-477-induced cAMP accumulation pre-incubated for 15 mins before NKH-477 stimulation for 30 mins by chemiluminescent detection based cAMP Hunter assay; assay type: functional, cell-based
Cannabinoid receptor 2 [4] = target: T2, Cannabinoid receptor 2; experiment: Displacement of [3H]-CP55940 from human recombinant cannabinoid CB2 receptor expressed in HEK293 cell membranes incubated for 90 mins; method in brief: as §1
Cannabinoid receptor 1 [5] = target: T1, Cannabinoid receptor 1; experiment: Displacement of [3H]-CP55940 from human recombinant cannabinoid CB1 receptor expressed in HEK293 cell membranes incubated for 90 mins; method in brief: as §1
Cannabinoid receptor 2 [6] = target: T2, Cannabinoid receptor 2; experiment: Displacement of [3H]-CP55940 from human recombinant cannabinoid CB2 receptor expressed in HEK293 cell membranes incubated for 90 mins by Cheng-Prusoff equation analysis; method in brief: as §1
[7] = target: Glycogen synthase kinase-3 beta (Homo sapiens, UniProt P49841); experiment: inhibition of GSK3beta (unknown origin) by LANCE Ultra TR-FRET assay
Cannabinoid receptor 2 [8] = target: T2, Cannabinoid receptor 2; experiment: as §2, with “accumulation by measuring parallel shifts of NKH-477 concentration-response curves” for “accumulation”, “assay based Schild plot analysis” for “assay”; assay type: functional, cell-based
Method in brief: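 Functional cAMP assay under NKH-477 (water-soluble forskolin analog) stimulation. JWH-133 concentration–response curves were run alone and with several concentrations of the antagonist. The concentration ratio was taken as EC50 of JWH-133 with antagonist divided by the concentration giving the same response without it. log(CR–1) was plotted against log antagonist concentration, and the Schild slope came from linear regression.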

Cannabinoid receptor 2 [9] = target: T2, Cannabinoid receptor 2; experiment: Activity at human recombinant cannabinoid CB2 receptor expressed in CHOK1 cells assessed as induction of cAMP content back to basal condition up to 25 uM pre-incubated for 15 mins before NKH-477 stimulation for 30 mins by chemiluminescent detection based cAMP Hunter assay; assay type: functional, cell-based

T2 sequence (P34972 whole entry): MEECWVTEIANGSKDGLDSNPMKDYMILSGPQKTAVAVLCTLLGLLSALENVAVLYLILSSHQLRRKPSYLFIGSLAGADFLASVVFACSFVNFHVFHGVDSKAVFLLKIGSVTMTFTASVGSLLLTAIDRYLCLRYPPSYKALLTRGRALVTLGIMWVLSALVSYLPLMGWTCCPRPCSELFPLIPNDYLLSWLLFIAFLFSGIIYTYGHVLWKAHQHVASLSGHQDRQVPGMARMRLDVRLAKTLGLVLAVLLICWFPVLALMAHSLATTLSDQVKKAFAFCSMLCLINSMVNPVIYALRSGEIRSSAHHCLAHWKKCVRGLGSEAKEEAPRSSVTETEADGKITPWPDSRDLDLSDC
T1 sequence (P21554 whole entry): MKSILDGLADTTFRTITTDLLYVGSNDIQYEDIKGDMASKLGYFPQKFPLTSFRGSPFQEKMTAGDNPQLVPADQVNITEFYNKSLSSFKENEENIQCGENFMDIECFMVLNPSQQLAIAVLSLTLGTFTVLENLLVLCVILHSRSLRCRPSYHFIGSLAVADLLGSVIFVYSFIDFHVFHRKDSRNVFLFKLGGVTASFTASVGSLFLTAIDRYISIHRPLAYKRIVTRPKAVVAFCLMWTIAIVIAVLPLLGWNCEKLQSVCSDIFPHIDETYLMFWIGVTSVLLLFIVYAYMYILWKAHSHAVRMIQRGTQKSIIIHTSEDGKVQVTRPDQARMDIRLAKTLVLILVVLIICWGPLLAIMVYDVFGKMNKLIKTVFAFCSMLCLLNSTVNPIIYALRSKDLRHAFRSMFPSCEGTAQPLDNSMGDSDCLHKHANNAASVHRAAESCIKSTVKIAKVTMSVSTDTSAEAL
Chain of Glycogen synthase kinase-3 beta (P49841 whole entry): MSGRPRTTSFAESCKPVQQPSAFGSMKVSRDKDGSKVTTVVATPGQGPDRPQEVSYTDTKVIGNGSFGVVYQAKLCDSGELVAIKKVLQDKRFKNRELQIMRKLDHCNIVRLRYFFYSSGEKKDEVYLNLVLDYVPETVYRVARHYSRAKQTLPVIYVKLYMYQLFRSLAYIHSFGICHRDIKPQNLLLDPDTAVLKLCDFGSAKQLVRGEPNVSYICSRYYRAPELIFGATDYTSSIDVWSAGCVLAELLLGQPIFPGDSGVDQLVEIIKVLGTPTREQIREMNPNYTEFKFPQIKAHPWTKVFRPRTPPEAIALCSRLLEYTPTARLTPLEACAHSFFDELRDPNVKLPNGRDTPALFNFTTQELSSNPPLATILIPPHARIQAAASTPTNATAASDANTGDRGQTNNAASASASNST

Activity (Cannabinoid receptor 2 [9]) | Structure (SMILES) | Ki (Cannabinoid receptor 1 [1]) [µM] | inhibition (INH) [2] | Activity (Cannabinoid receptor 2 [3]) | IC50 (Cannabinoid receptor 2 [4]) [µM] | IC50 (Cannabinoid receptor 1 [5]) [µM] | Ki (Cannabinoid receptor 2 [6]) [µM] | inhibition (INH) [7] | Activity (Cannabinoid receptor 2 [8])
 | CCCCCCCOCC12c3ccccc3C(c3ccccc31)C1C(=O)NC(=O)C12 (configuration not stated) | > 10 | Not Active | Active | 0.9 | > 10 | 0.23 | Not Active | Active
 | CCCCCCN1C(=O)C2C3c4ccccc4C(C)(c4ccccc43)C2C1=O (configuration not stated) | > 10 |  |  | 3.93 | > 10 | 1.01 |  | 
 | CCCCCCCN1C(=O)C2C3c4ccccc4C(Cl)(c4ccccc43)C2C1=O (configuration not stated) | > 10 |  |  | 9.88 | > 10 | 2.51 |  | 
 | CCCCCCCN1C(=O)C2C3c4ccccc4C(Br)(c4ccccc43)C2C1=O (configuration not stated) | > 10 |  |  | > 10 | > 10 | > 10 |  | 
 | CCCCCCCN1C(=O)C2C3c4ccccc4C(C)(c4ccccc43)C2C1=O (configuration not stated) | > 10 |  |  | 3.86 | > 10 | 0.98 |  | 
 | CCCCCCCOCC12c3ccccc3C(c3ccccc31)C1C(=O)N(CCCCCCC)C(=O)C12 (configuration not stated) | > 10 |  |  | > 10 | > 10 | > 10 |  | 
 | CCCCCCCCN1C(=O)C2C3c4ccccc4C(c4ccccc43)C2C1=O (configuration not stated) | > 10 |  |  | 8.74 | > 10 | 2.22 |  | 
 | O=C1NC(=O)C2C3c4ccccc4C(c4ccccc43)C12 (configuration not stated) | > 10 |  |  | > 10 | > 10 | > 10 |  | 
 | CCCCCCCNCC12c3ccccc3C(c3ccccc31)C1C(=O)N(CCCCCCC)C(=O)C12 (configuration not stated) | > 10 |  |  | > 10 | > 10 | > 10 |  | 
 | CCCCCCCNCC12c3ccccc3C(c3ccccc31)C1C(=O)NC(=O)C12 (configuration not stated) | > 10 |  |  | 3.93 | > 10 | 1.01 |  | 
 | CCCCCCCN1C(=O)C2C3c4ccccc4C(c4cc(Cl)ccc43)C2C1=O (configuration not stated) | > 10 |  |  | 6.85 | > 10 | 1.74 |  | 
 | CCCCCCCN1C(=O)C2C3c4ccccc4C(c4ccccc43)C2C1=O (configuration not stated) | 3.77 |  |  | 7.94 | 9.35 | 2.01 |  | 
inactive | CCCCCCN1C(=O)C2C3c4ccccc4C(c4ccccc43)C2C1=O (configuration not stated) | > 10 |  |  | 8.14 | > 10 | 2.06 |  | 
